Reference: publication PMC5652008 (EBioMedicine, 2017)
Square brackets hold non-standard residues; d marks the D form. Peptide text beside a SMILES is read from it. * marks the point of attachment. Succinyl(4-O-cholesteryl) = CC(C)CCC[C@@H](C)[C@H]1CC[C@H]2[C@@H]3CC=C4C[C@@H](OC(=O)CCC(=O)*)CC[C@]4(C)[C@H]3CC[C@]12C; Sta = CC(C)C[C@H](N)[C@@H](O)CC(=O)O; Palmitoyl = CCCCCCCCCCCCCCCC(=O)*

How the values were obtained:
[1] = biological target: T1, BACE1 (Homo sapiens, UniProt P56817); assay: Cell-based Aβ lowering IC50 assay; conditions: for Aβ40 production inhibition in HEK293 APP cells: 16 h / overnight incubation
Method in brief: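 Test compounds, free or Brain Shuttle-coupled, added in serial dilutions to HEK293 cells stably expressing wild-type human APP695, grown in Iscove's medium with 10% FBS to ~80% confluency. Construct dilution buffers served as control. Overnight at 37 °C, 5% CO2. Supernatant Aβ40 read by AlphaLISA: acceptor beads 1 h, then streptavidin donor beads 30 min, both at RT; emission at 615 nm. Compared with vehicle-treated cells; mean ± SEM.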

[2] = biological target: T2, BACE2 (Homo sapiens, UniProt Q9Y5Z0); assay: SPR binding assay on immobilized BACE2; conditions: BACE2 surface, 18 °C, pH 4.5
T2 sequence (Q9Y5Z0 20-465): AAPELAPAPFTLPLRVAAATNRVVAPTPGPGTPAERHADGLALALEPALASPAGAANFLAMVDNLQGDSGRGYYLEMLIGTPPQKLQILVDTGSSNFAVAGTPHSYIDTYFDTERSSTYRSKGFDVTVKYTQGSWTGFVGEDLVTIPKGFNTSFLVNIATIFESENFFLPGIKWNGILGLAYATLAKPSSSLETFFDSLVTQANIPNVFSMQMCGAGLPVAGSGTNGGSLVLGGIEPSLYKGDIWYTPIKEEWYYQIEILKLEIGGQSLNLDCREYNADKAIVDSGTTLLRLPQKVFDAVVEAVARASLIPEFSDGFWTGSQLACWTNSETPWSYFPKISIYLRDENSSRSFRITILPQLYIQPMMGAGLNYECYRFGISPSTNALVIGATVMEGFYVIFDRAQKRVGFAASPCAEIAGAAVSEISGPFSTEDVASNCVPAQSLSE
Method in brief: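 Binding was run at 18 °C in the same buffer, either single-cycle (5 concentrations) or multi-cycle (10 concentrations), twofold dilutions, against an activated/deactivated reference surface.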

[3] = biological target: T1, BACE1; assay: SPR binding assay on immobilized BACE1
Method in brief: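 SPR at 18 °C in the immobilization buffer. Peptide titrations used 2-fold dilution steps, run either as single-cycle kinetics (5 concentrations) or multi-cycle kinetics (10 concentrations). Two protein surfaces and an activated/deactivated CM5 reference surface were measured in parallel on one sensor.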

[4] = system: plasma Aβ; assay: Plasma Aβ40 after single i.v. dose in mice; assay type: in vivo, C57BL/6 J mice; conditions: 5 h post dose; for Plasma Aβ40 inhibition: 0.003-3 mg/kg i.v., uncoupled peptides; for Plasma Aβ level reduction: 3 mg/kg i.v., uncoupled peptide
Method in brief: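 Nine-week-old female mice received one i.v. injection of test compound at 0.003–3 mg/kg, with the buffer alone as vehicle control; three animals per group. Under anaesthesia, blood was collected into EDTA tubes, spun 8 min at 1600 × g, and plasma diluted 1:10 in 0.2% diethanolamine before solid-phase extraction.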

[5] = system: Aβ production in human stem-cell derived neurons; assay: Human neural stem cell-based Aβ40 inhibition assay; conditions: 48 h incubation
Method in brief: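 Neurons differentiated from SB-AD3 human iPSCs (healthy adult donor fibroblasts) via embryoid bodies and dual SMAD inhibition. Doses 0.128–10,000 nM (three independent differentiations) or 0.001024–80 nM (one differentiation), two technical replicates per dose. Vehicle was histidine/NaCl/1.3 mM hydroxypropyl-β-cyclodextrin for peptides and DMSO for small molecules. Aβ40 read by AlphaLISA at 615 nm, compared with vehicle-treated cells; means ± SEM.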

[6] = biological target: Beta-secretase 1 (BACE1), C-terminal His-tagged full length; assay: SPR
[7] = biological target: T3, N-terminal T7-tagged BACE2 (amino acids 20-465) (UniProt Q9Y5Z0 20-465); assay: SPR
T3 sequence: T2 sequence (Q9Y5Z0 20-465)

[8] = biological target: BACE1 ectodomain mutant protein (A14-T454, K307A) (UniProt P56817 14-454, K307A); assay: crystal structure
Chain of BACE1 ectodomain mutant protein (A14-T454, K307A) (P56817 14-454 K307A): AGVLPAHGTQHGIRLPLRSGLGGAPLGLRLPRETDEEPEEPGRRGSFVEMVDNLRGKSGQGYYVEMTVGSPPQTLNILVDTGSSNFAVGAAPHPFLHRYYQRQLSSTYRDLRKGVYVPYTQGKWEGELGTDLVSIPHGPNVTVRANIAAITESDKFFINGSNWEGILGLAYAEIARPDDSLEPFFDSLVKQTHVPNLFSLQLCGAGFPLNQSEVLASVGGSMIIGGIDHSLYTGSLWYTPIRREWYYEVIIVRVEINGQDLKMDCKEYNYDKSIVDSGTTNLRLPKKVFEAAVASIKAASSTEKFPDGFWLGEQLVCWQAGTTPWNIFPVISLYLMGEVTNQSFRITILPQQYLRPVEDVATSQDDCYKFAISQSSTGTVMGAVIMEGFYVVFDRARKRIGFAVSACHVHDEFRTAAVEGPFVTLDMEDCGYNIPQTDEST

T1 sequence (P56817 46-501): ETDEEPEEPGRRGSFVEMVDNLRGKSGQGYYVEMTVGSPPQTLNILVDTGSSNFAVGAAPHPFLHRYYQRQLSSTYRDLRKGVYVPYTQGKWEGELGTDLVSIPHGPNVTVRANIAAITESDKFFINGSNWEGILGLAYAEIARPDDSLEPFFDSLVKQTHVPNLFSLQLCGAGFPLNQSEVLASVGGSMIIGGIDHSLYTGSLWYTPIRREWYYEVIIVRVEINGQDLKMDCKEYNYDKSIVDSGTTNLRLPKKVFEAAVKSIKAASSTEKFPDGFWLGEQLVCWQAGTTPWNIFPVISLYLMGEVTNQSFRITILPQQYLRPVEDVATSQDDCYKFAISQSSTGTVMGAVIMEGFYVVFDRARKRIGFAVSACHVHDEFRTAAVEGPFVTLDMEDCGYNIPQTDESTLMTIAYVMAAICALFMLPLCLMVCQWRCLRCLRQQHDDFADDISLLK

| Molecule | Plasma Aβ40 inhibition [4] | Plasma Aβ level reduction [4] | Aβ40 production inhibition in HEK293 APP cells [1] | Aβ production inhibition in human stem-cell derived neurons [5] | other results |
| --- | --- | --- | --- | --- | --- |
| CC(C)C[C@H](NC(=O)[C@H](CC(N)=O)NC(=O)[C@@H](NC(=O)[C@@H](N)CCC(=O)O)C(C)C)[C@@H](O)CC(=O)N[C@H](C(=O)N[C@@H](C)C(=O)N[C@@H](CCC(=O)O)C(=O)N1CCC[C@@H]1C(N)=O)C(C)C [Pep#1, Glu-Val-Asn-Sta-Val-Ala-Glu-DPro-NH2] (H-EVN[Sta]VAE[dP]-NH2; N-terminus assumed) | – | – | – | – | IC50 [1]: > 40 µM; kon [2]: 2.7–3.1·10^3 1/Ms; kon ([3]; BACE1 surface, 18 °C, pH 4.5): 2.5–4.0·10^3 1/Ms; Selectivity for BACE1 ([3]; ratio KD(BACE2)/KD(BACE1)): > 280 |
| CC[C@H](C)[C@H](NC(=O)[C@H](Cc1ccccc1)NC(=O)[C@H](Cc1ccc(O)cc1)NC(=O)[C@@H]1CCCN1C(=O)[C@H](Cc1ccc(O)cc1)NC(=O)CNC(=O)CNC(=O)CN)C(=O)N1CCC[C@H]1C(=O)N[C@H](CCCCN)C(=O)NCC(=O)N[C@H](CCCCN)C(=O)NCC(=O)N[C@@H](CCC(=O)O)C(=O)N[C@H](C(=O)N[C@@H](CC(N)=O)C(=O)N[C@@H](CC(C)C)[C@@H](O)CC(=O)N[C@H](C(=O)N[C@@H](C)C(=O)N[C@@H](CCC(=O)O)C(=O)N1CCC[C@@H]1C(=O)N[C@@H](CCCCNC(=O)CCC(=O)O[C@H]1CC[C@@]2(C)C(=CC[C@H]3[C@@H]4CC[C@H]([C@H](C)CCCC(C)C)[C@@]4(C)CC[C@@H]32)C1)C(N)=O)C(C)C)C(C)C [Pep#14, Gly-Gly-Gly-Tyr-Pro-Tyr-Phe-Ile-Pro-DLys-Gly-DLys-Gly-Glu-Val-Asn-Sta-Val-Ala-Glu-DPro-Lys(Chol'ester’)-NH2] (H-GGGYPYFIP[dK]G[dK]GEVN[Sta]VAE[dP]K(Succinyl(4-O-cholesteryl))-NH2; N-terminus assumed) | Dose-dependent inhibition | 51% | blocked production of Aβ40 | able to reduce the Aβ production | – |
| CCCCCCCCCCCCCCCC(=O)NCCCC[C@H](NC(=O)[C@H]1CCCN1C(=O)[C@H](CCC(=O)O)NC(=O)[C@H](C)NC(=O)[C@@H](NC(=O)C[C@H](O)[C@H](CC(C)C)NC(=O)[C@H](CC(N)=O)NC(=O)[C@@H](NC(=O)[C@H](CCC(=O)O)NC(=O)CNC(=O)[C@@H](CCCCN)NC(=O)CNC(=O)[C@H](CC(C)C)NC(=O)[C@@H]1CCCN1C(=O)[C@@H](NC(=O)[C@H](Cc1ccccc1)NC(=O)[C@H](CCCCN)NC(=O)[C@@H]1CCCN1C(=O)[C@H](Cc1ccc(O)cc1)NC(=O)CNC(=O)CNC(=O)CN)[C@@H](C)CC)C(C)C)C(C)C)C(N)=O [Pep#15, Gly-Gly-Gly-Tyr-Pro-Lys-Phe-Ile-Pro-Leu-Gly-DLys-Gly-Glu-Val-Asn-Sta-Val-Ala-Glu-DPro-Lys(Palmitoyl)-NH2] (H-GGGYPKFIPLG[dK]GEVN[Sta]VAE[dP]K(Palmitoyl)-NH2; N-terminus assumed) | Dose-dependent inhibition | 50% | blocked production of Aβ40 | able to reduce the Aβ production | – |
| Ac-YPYFLPISAK-NH2 [Pep#6] | – | – | – | – | Kd [6]: 25 µM; Kd [7]: 66 µM |
| Ac-ALYPYFLPISAK-NH2 [Pep#6a] | – | – | – | – | binding result [8]: binds |
